Common to all, as to assay type: functional
Holding throughout (details): route oral

For test [1], the system named is Rattus norvegicus. In words: Compound was evaluated for the hypolipidemic activity at 20 mg/kg per day orally for 14 days on protein content in rat small intestine. Summed up:
(§1)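 Male Sprague–Dawley rats were dosed orally for 14 days. Liver, small intestine and a 24-h fecal collection were lipid-extracted. Extracts were assayed for cholesterol (modified Liebermann–Burchard), triglyceride (enzymatic kit), neutral lipids, phospholipids and protein. Values are % of 1% CMC vehicle control, mean ± SD, N = 6.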

Test [2] deals with Rattus norvegicus. In words: Compound was evaluated for the hypolipidemic activity at 20 mg/kg per day orally for 14 days on neutral lipids content in rat small intestine. Summed up: as §1
The test system of test [3] is Rattus norvegicus. In words: Compound was evaluated for the hypolipidemic activity at 20 mg/kg per day orally for 14 days on lipid content in rat feces. Summed up: as §1
Test [4] concerns Rattus norvegicus. In words: Compound was evaluated for the hypolipidemic activity at 20 mg/kg per day orally for 14 days on lipid content in rat small intestine. Summed up:
as §1

The subject of test [5] is Rattus norvegicus. In words: Compound was evaluated for the hypolipidemic activity at 20 mg/kg per day orally for 14 days on triglycerides content in rat lipoprotein chylomicron; p</=0.001. The procedure, abridged: (§2)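 Male Sprague–Dawley rats (~300 g) were dosed orally each day. Blood was drawn from the abdominal vein. Lipoprotein fractions (chylomicron, VLDL, LDL, HDL) were separated by the Hatch–Lees and Havel methods. Each fraction was assayed for cholesterol, triglyceride (enzymatic kit), neutral lipids, phospholipids and Lowry protein. Values are % of 1% CMC vehicle control, N = 6.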

A further test relates to Mus musculus. In words: Compound was evaluated for the hypolipidemic activity in CF1 male mice at a dose of 10 mg/kg orally for Serum cholesterol at 16th day. Summed up:
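CF1 male mice received the agent orally in 1% CMC at 10–60 mg/kg per day. Tail-vein blood was taken on days 9 and 16. Serum cholesterol was measured by modified Liebermann–Burchard on duplicate 25-µL samples, and serum triglyceride on day 16 in duplicate 50-µL samples. Values are % of vehicle control, mean ± SD, N = 6; Student's t test.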

In test [6] the test system is Rattus norvegicus. In words: Compound was evaluated for the hypolipidemic activity at 20 mg/kg per day orally for 14 days on phospholipids content in rat lipoprotein chylomicron. Summed up:
as §2

For test [7], the system named is Rattus norvegicus. In words: Compound was evaluated for the hypolipidemic activity at 20 mg/kg per day orally for 14 days on protein content in rat feces. The procedure, abridged:
as §1

The test system of test [8] is Rattus norvegicus. In words: Compound was evaluated for the hypolipidemic activity at 20 mg/kg per day orally for 14 days on protein content in rat lipoprotein chylomicron. Summed up: as §2

Here are results for 1 compound from ChEMBL document CHEMBL1123129, “Hypolipidemic activity of indan-1,3-dione derivatives in rodents” (J Med Chem, 1985).

As to `COc1ccc(C2C(=O)c3ccccc3C2=O)cc1` [ANISINDIONE], the Control is reported as 102% in the test on Rattus norvegicus [1]; 95% with Rattus norvegicus [2]; 103% in the test on Rattus norvegicus [3]; 100% in the test with Rattus norvegicus [4]; 72% in the test on Rattus norvegicus [5]; 63% in the test on Mus musculus. The Control in the test with Rattus norvegicus [6] came to 135%; in the test on Rattus norvegicus [7], 99%; with Rattus norvegicus [8], 118%.
